These results are taken from ChEMBL document CHEMBL1151163, “New chromanone acids with antibacterial activity from Calophyllum brasiliense” (J Nat Prod, 2004).

In brackets after ≈: the same amount, converted by molar mass.

The nature of assay [1]: Cytotoxicity against Myosarcoma cells. The class given is functional, cell-based. The method in brief:
(§1)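 Cytotoxicity followed previously published protocols. KB cells (HeLa-derived, ATCC CCL 17) used podophyllotoxin as the positive control. Jurkat T helper cells (ATCC TIB 152) used helenalin. Myosarcoma cells used aculeatin A.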

Assay [2] relates to Staphylococcus epidermidis. As to the kind of experiment: Antimicrobial activity against Staphylococcus epidermidis ATCC 12228 by doubling dilution method. The class given is functional. The method in brief:
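Twofold serial (doubling) dilution susceptibility test following a previously published protocol, with chloramphenicol as the positive control.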

For the next assay, the system named is KB. The experiment in a line: Cytotoxicity against human KB cells. The class given is functional, cell-based. The method in brief: as §1
Another assay relates to Jurkat. As to the kind of experiment: Cytotoxicity against human Jurkat T cells. The class given is functional, cell-based. The method in brief: as §1

One may read the IC50 as the concentration at which inhibition is half-maximal. As to `CCCCCCCCCCCCC[C@@H]1C[C@@H](O)C[C@]2(CCC3(C=CC(=O)C=C3)O2)O1` [ACULEATIN A], the IC50 in assay [1] worked out at 0.3 µg/mL (≈ 0.717 µM).

Broadly, the MIC is the smallest concentration in the dilution series that meets the test's criterion for growth inhibition. For the molecule `C=C(C)[C@@H]1C[C@@H](CC2(CC=C(C)C)C(=O)C3=C(O)[C@@H](C)[C@@H](C)OC3=C(C(CC(=O)O)c3ccccc3)C2=O)C1(C)C` (relative stereo) [BRASILIENSOPHYLLIC ACID A], it took 16 µg/mL (≈ 28.5 µM) to inhibit growth in assay [2] (MIC). Further, the concentration for half-maximal inhibition (IC50) (with KB; with Jurkat; in assay [1]) was greater than 20 µg/mL throughout.

Regarding `C=C(C)[C@@H]1C[C@@H](CC2(CC=C(C)C)C(=O)C(C(CC(=O)O)c3ccccc3)=C3O[C@H](C)[C@@H](C)C(=O)C3=C2O)C1(C)C` (relative stereo) [BRASILIENSOPHYLLIC ACID B], the MIC in assay [2] worked out at 16 µg/mL (≈ 28.5 µM). Besides, the IC50 (in the assay with KB; with Jurkat; in assay [1]) was greater than 20 µg/mL throughout.

As to `C=C1C(=O)O[C@@H]2C[C@@H](C)[C@@H]3C=CC(=O)[C@@]3(C)[C@@H](O)[C@H]12` [HELENALIN], the IC50 in the assay with Jurkat is 0.03 µg/mL (≈ 0.114 µM).

In assay [2], `C=C(C)[C@@H]1C[C@@H](CC2(CC=C(C)C)C(=O)C3=C(O)[C@@H](C)[C@H](C)OC3=C(C(CC(=O)O)c3ccccc3)C2=O)C1(C)C` (relative stereo) [ISOBRASILIENSOPHYLLIC ACID A] showed a minimum inhibitory concentration (MIC) of 16 µg/mL (≈ 28.5 µM). Moreover, the half-maximal inhibitory concentration (IC50) (in the assay on KB; with Jurkat; in assay [1]) was greater than 20 µg/mL in each case.

In assay [2], `O=C(N[C@H](CO)[C@H](O)c1ccc([N+](=O)[O-])cc1)C(Cl)Cl` [CHLORAMPHENICOL] showed a minimum inhibitory concentration (MIC) of 4 µg/mL (≈ 12.4 µM).

As to `COc1cc([C@@H]2c3cc4c(cc3[C@H](O)[C@H]3COC(=O)[C@H]23)OCO4)cc(OC)c1OC` [PODOFILOX], in the assay on KB, half-maximal inhibition (IC50) required 0.005 µg/mL (≈ 0.0121 µM).

For `C=C(C)[C@@H]1C[C@@H](CC2(CC=C(C)C)C(=O)C(C(CC(=O)O)c3ccccc3)=C3O[C@@H](C)[C@@H](C)C(=O)C3=C2O)C1(C)C` (relative stereo) [ISOBRASILIENSOPHYLLIC ACID B], the MIC in assay [2] is 16 µg/mL (≈ 28.5 µM). The 50% inhibitory concentration (IC50) (in the assay with KB; in the assay with Jurkat; in assay [1]) was greater than 20 µg/mL in each case.
